Legend:
[1] = test system: red blood cells; assay: Hemocompatibility: hemolysis; details: human red blood cells in PBS, 37°C, 1 hour, absorbance 405 nm, n = 4
Method in brief: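 Na citrate-anticoagulated whole human blood spun 500g 5 min. Plasma replaced with 150 mM NaCl; wash repeated twice more; RBCs resuspended in PBS. Compound added 1:20 (v/v) to RBC suspension, 37°C 1 h, n = 4. Spun 500g 5 min; supernatant transferred for reading. 20% Triton X-100 positive control; PBS vehicle.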

[2] = test system: R6/2 mice; assay: Neuropathology in striatum of R6/2 mice; format: in vivo, mouse; details: 13-week-old R6/2 mice
[3] = target: pepsin (Sus scrofa, UniProt P00791); assay: Enzymatic degradation assay with pepsin by HPLC; format: in vitro ADME; details: pepsin 0.1 μM, pH 2, peptide 200 μM, 37°C, up to 150 min, analytical HPLC
Sequence of pepsin (Sus scrofa, UniProt P00791) (P00791 60-385): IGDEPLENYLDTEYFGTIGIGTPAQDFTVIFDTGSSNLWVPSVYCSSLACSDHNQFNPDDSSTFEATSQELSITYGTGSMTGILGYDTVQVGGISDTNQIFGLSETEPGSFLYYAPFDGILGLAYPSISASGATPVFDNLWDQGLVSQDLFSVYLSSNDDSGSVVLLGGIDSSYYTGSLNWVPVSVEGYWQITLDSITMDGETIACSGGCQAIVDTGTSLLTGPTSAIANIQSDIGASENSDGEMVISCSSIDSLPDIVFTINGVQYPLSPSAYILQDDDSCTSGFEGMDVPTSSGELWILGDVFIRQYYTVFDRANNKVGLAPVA

[4] = test system: C57BL/6J mice; assay: Toxicity in C57BL/6J mice: complete blood count; format: in vivo, mouse; details: C57BL/6J WT mice, 3 mg/kg with respect to peptide, Alzet osmotic pump, 8 weeks
Method in brief: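 Healthy male C57BL/6J mice in three groups (n = 3 to 4 per group) received test compound at 3 mg/kg with respect to peptide, or saline as negative control, via subcutaneously implanted osmotic pump for 8 weeks.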

[5] = target: VCP protein (Homo sapiens, UniProt P55072); assay: BLI; format: binding; details: immobilized VCP
Sequence of VCP protein (P55072 whole entry, species assumed): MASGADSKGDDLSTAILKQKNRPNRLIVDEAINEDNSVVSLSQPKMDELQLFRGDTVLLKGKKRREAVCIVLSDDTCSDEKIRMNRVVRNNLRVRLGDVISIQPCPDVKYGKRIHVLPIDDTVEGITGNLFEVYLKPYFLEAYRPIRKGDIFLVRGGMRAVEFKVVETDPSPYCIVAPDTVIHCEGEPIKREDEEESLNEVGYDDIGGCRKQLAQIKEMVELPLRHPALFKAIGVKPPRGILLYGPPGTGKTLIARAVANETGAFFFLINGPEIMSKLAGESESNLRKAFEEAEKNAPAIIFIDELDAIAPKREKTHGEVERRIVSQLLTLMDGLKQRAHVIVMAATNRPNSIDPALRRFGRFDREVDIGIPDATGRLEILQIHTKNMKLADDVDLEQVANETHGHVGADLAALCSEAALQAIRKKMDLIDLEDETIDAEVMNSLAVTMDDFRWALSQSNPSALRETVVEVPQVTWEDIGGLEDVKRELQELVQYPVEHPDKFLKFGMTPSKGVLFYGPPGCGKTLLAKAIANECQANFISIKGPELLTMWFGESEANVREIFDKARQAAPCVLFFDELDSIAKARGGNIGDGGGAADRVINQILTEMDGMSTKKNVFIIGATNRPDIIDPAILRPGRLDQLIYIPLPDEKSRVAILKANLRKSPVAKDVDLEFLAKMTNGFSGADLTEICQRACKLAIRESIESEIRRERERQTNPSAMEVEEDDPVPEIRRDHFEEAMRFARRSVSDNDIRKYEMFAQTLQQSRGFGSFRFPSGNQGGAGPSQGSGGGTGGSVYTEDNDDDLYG
Method in brief: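 Anti-His biosensor hydrated, then His-tagged VCP (50 µg/ml in sodium acetate buffer, pH 6.5) immobilized. Test compound (peptide or polymer) dissolved in tris buffer (pH 8.4) and run over a range of concentrations as analyte. KD, on-rate (ka) and off-rate (kd) were measured for each analyte by biolayer interferometry (BLItz).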

[6] = test system: R6/2 mice; assay: In vivo efficacy in HD R6/2 mice: body weight, survival, behavior; set-up: species or system mouse
Method in brief: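 Male hemizygous R6/2 mice (HD exon 1, 100–150 CAG) and WT littermates. Saline, peptide (3 mg kg⁻¹ day⁻¹) or polymer (1.69 mg kg⁻¹ day⁻¹) given by subcutaneous 28-day osmotic pump from 6 weeks; pump replaced after 4 weeks. Weekly tail suspension 20 s, weeks 7–13, clasping scored 0–3. Body weight and survival recorded throughout. 13–32 mice/group for behaviour.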

[7] = test system: pronase, chymotrypsin, elastase; assay: Enzyme degradation resistance by SDS-PAGE; format: in vitro ADME; details: treated separately with pronase, chymotrypsin and elastase for 1 hour, Coomassie Blue
[8] = test system: C3a in human serum; assay: C3a complement activation ELISA; details: human serum 4 hours; P1 at 9.9 and 33 μM (3 and 10 mg/kg); n = 4
Method in brief: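 Test compound incubated in human serum at 1:250 and 1:500 (compound:serum) for 4 h, then diluted. C3a ELISA: 2 h in C3a antibody-coated wells with shaking, 3 washes, biotin primary antibody 1 h, washes, streptavidin 1 h, substrate 30 min, absorbance 450 nm. Cobra venom factor positive control; DPBS vehicle.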

[9] = test system: R6/2 mice; assay: VCP level in striatal mitochondrial fractions of R6/2 mice; format: in vivo, mouse; details: 13-week-old R6/2 mice, WB, ATPB loading control
Method in brief: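 Striatum of 13-week-old pump-dosed mice homogenised in 250 mM sucrose, 20 mM Hepes pH 7.5, 10 mM KCl, 1.5 mM MgCl₂, EDTA/EGTA. Passed 20× through a 25-gauge needle, iced 30 min. Spun 800g 10 min, then supernatant 10,000g 20 min at 4°C; pellet washed and re-spun. Mitochondria lysed in 1% Triton X-100; VCP Western blot, ATPB loading control.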

[10] = test system: HdhQ111 cells; assay: Mitochondrial fragmentation assay; format: cell-based, mouse; details: 3 μM three times for 3 days, anti-Tom20, at least 95 cells per group, n = 3
Method in brief: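 HdhQ111 cells dosed at 3 μM three times over 3 days. Fixed in 4% PFA 20 min, permeabilised with 0.1% Triton X-100, blocked with 2% goat serum. Anti-Tom20 (1:4000) overnight at 4°C, Alexa 488 secondary 2 h RT, Hoechst nuclei stain. Confocal imaging; % cells with fragmented mitochondria, ≥95 cells/group, ≥3 independent replicates.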

[11] = test system: C57BL/6J mice; assay: Toxicity in C57BL/6J mice: histopathology scoring; format: in vivo, mouse; details: C57BL/6J WT mice, 3 mg/kg with respect to peptide, Alzet osmotic pump, 8 weeks, blinded pathologist
Method in brief: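 Male C57BL/6J mice, three groups of n = 3–4. Saline, peptide or polymer (3 mg/kg with respect to peptide) given by subcutaneous osmotic pump for 8 weeks.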

[12] = test system: chymotrypsin; assay: chymotrypsin; details: set for optimal enzyme activity, up to 1 hour
[13] = test system: pronase; assay: pronase; details: set for optimal enzyme activity, up to 1 hour
[14] = test system: pepsin; assay: pepsin in hydrochloric acid solution; details: 37°C, up to 150 min
[15] = test system: elastase; assay: elastase; details: set for optimal enzyme activity, up to 1 hour

HVLVMSATRR [P1] was tested, and the “hemolytic activity compared to vehicle control” value [1] was “nonsignificant”, the “striatal BDNF level compared to the HV3-TAT treatment group” value ([2]; Western blot) was “significantly higher level of BDNF” and the “mtHtt aggregates in striatum vs saline-treated R6/2 mice” value ([2]; anti-Htt EM48 staining, n = 6) was “reduced number of mtHtt aggregates”. The “DARPP-32 immunohistochemical staining in striatum” value ([2]; n = 6) was “Enhanced levels of DARPP-32”, the cleavage by pepsin [3] was “no cleavage observed” and the “complete blood count and blood chemistry profile vs saline” value [4] was “no significant deviation of any markers”. The “fold decrease in dissociation constant compared to the HV3-TAT peptide” value [5] was 150 fold, the “koff” value ([5]; dissociation rate constant) was 2.5e-05 s⁻¹ and the “effects of treatment on WT mice” value ([6]; WT littermates, P1 1.69 mg kg^−1 day^−1, 6 to 13 weeks of age) was “no significant effects on motor activity, body weight, or neuropathology”. For the same sequence, the “body weight vs R6/2 saline control” value ([6]; male R6/2 mice, 3 mg kg^−1 day^−1 per peptide (P1 1.69 mg kg^−1 day^−1), Alzet pump, 6 to 13 weeks of age) was “significantly inhibiting weight loss”, the “survival vs R6/2 saline control” value ([6]; male R6/2 mice, 3 mg kg^−1 day^−1 per peptide, Alzet pump, 6 to 13 weeks of age) was “extended survival” and the “clasping times compared to HV3-TAT-treated mice” value ([6]; male R6/2 mice, tail suspension test) was “shorter clasping times”. The hindlimb clasping behavior ([6]; male R6/2 mice, tail suspension test weekly, 3 mg kg^−1 day^−1 per peptide, Alzet pump) was “attenuated the clasping behavior”, the “molecular weight after enzyme treatment (gel electrophoresis)” value [7] was “maintained molecular weight” and the “C3a complement activation compared to vehicle” value [8] was “did not show a statistically significant difference in activity”. For the same sequence, the “VCP level on striatal mitochondria” value [9] was “blocks aberrant VCP mitochondrial translocation”, the “mitochondrial fragmentation vs vehicle” value [10] was “marked reduction in the number of fragmented mitochondria” and the “organ pathology vs saline control group” value [11] was “no significant differences in pathology”.

In the case of HVLVMSATRR, the not cleaved [12] is reported as “maintained molecular weight after 1 hour”, the not cleaved [13] is reported as “maintained molecular weight after 1 hour” and the not cleaved [14] is reported as “no cleavage observed for up to 150 min”. The not cleaved [15] was “maintained molecular weight after 1 hour”.

From publication PMC11529722 (Science Advances, 2024)
